Molecules are shown by their SMILES.

For the assay, the target named is Sodium/hydrogen exchanger (Oryctolagus cuniculus, UniProt P23791+P50482+P26432). As to the kind of experiment: Inhibition of 5-N-(ethyl isopropyl)-amiloride[EIPA]-sensitive Na+ uptake into acidified rabbit erythrocytes. The format is functional. The procedure, abridged:
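Rabbit blood (heparinized) red cells, washed, acidified in pH 6.2 KCl buffer with ouabain, 10 min 37 °C; internal pH clamped with 200 μM DIDS and 1 mM acetazolamide, 30 min 37 °C. Uptake 5 min at 37 °C in pH 8.0 buffer with 10 mM NaCl plus ²²Na tracer, 1% DMSO. Triplicates; counts with 10 μM EIPA subtracted; IC50 by nonlinear fit.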
Molecule `Cc1cc(-c2ccco2)c(S(C)(=O)=O)cc1C(=O)N=C(N)N` registered a 50% inhibitory concentration (IC50) of 16 nM.

As to `Cc1cc(Nc2ncccn2)c(S(C)(=O)=O)cc1C(=O)N=C(N)N`, the IC50 was found to be 8.3 nM. On to `Cc1cc(Sc2ccccc2)c(S(C)(=O)=O)cc1C(=O)N=C(N)N`, for which the concentration for half-maximal inhibition (IC50) is reported as 14 nM. Then `Cc1cc(OC(C)(C)C)c(S(C)(=O)=O)cc1C(=O)N=C(N)N`, with 9.4 nM. In turn, `CCN(CC)Cc1cc(Br)c(S(C)(=O)=O)cc1C(=O)N=C(N)N` yielded an IC50 of 9500 nM.

Turning to `CS(=O)(=O)c1cc(C(=O)N=C(N)N)c(Cl)cc1N1CCC(N)CC1`, the IC50 came to 20 nM. Then `Cc1cc(Oc2cccnc2)c(S(C)(=O)=O)cc1C(=O)N=C(N)N`, with 8.8 nM; and `Cc1cc(N2CCC(N)CC2)c(S(C)(=O)=O)cc1C(=O)N=C(N)N`, with 9.8 nM; and `Cc1cc(Oc2cncc(Cl)c2)c(S(C)(=O)=O)cc1C(=O)N=C(N)N`, with 14 nM. Then `Cc1cc(Nc2ccccn2)c(S(C)(=O)=O)cc1C(=O)N=C(N)N`, with 9.2 nM. With `Cc1cc(N)c(S(C)(=O)=O)cc1C(=O)N=C(N)N` the figure was 16 nM. Regarding `Cc1c(C(=O)N=C(N)N)cc(S(C)(=O)=O)c(Cl)c1[N+](=O)[O-]`, the half-inhibitory concentration (IC50) is 44 nM. With `Cc1c(C(=O)N=C(N)N)ccc(Oc2cccnc2)c1S(C)(=O)=O` the figure was 2200 nM.

Molecule `Cc1cc(O)c(S(C)(=O)=O)cc1C(=O)N=C(N)N` had a concentration for half-maximal inhibition (IC50) of 220 nM.

The molecule `CS(=O)(=O)c1cc(C(=O)N=C(N)N)ccc1-n1cccn1` displayed an IC50 of 160 nM. `Cc1cc(-n2ccc(=O)cc2)c(S(C)(=O)=O)cc1C(=O)N=C(N)N` yielded a half-maximal inhibitory concentration (IC50) of 75 nM. Turning to `Cc1ccc(-c2ccc(C(=O)N=C(N)N)cc2S(C)(=O)=O)cc1`, the IC50 is 100 nM. Then `Cc1cc(-c2ccc(Cl)cc2)c(S(C)(=O)=O)cc1C(=O)N=C(N)N`, with 45 nM; and `Cc1ccc(C(=O)N=C(N)N)cc1S(C)(=O)=O`, with 210 nM; and `Cc1cc(-c2ccc(Cl)cc2Cl)c(S(C)(=O)=O)cc1C(=O)N=C(N)N`, with 42 nM. Regarding `Cc1cc(-n2ccnc2C)c(S(C)(=O)=O)cc1C(=O)N=C(N)N`, the half-maximal inhibitory concentration (IC50) turned out to be 29 nM. With `Cc1ccc(-c2cc(C)c(C(=O)N=C(N)N)cc2S(C)(=O)=O)cc1` the figure was 25 nM. With `CCCCCc1cc(C)c(C(=O)N=C(N)N)cc1S(C)(=O)=O` the figure was 27 nM; with `CS(=O)(=O)c1cc(C(=O)N=C(N)N)ccc1N1CCC(N)CC1`, 160 nM; with `Cc1cc(N2CCCC2)c(S(C)(=O)=O)cc1C(=O)N=C(N)N`, 11 nM. With `CS(=O)(=O)c1cc(C(=O)N=C(N)N)ccc1N1CCCC(O)C1` (stereo not drawn) the figure was 65 nM; with `CS(=O)(=O)c1cc(C(=O)N=C(N)N)c(Cl)cc1Nc1ncccn1`, 49 nM; with `Cc1cc(C2CCC2)c(S(C)(=O)=O)cc1C(=O)N=C(N)N`, 8.2 nM. The molecule `Cc1cc(C2CCCCC2)c(S(C)(=O)=O)cc1C(=O)N=C(N)N` had a half-inhibitory concentration (IC50) of 22 nM. This IC50 lies about 2.7-fold higher than the previous one. With `COc1ccc(C(=O)N=C(N)N)cc1S(C)(=O)=O` the figure was 270 nM. On to `CCc1cc(N2CCC(O)CC2)c(S(C)(=O)=O)cc1C(=O)N=C(N)N`, for which the IC50 is reported as 41 nM. `Cc1cc(OC2CCCCC2)c(S(C)(=O)=O)cc1C(=O)N=C(N)N`: the IC50 was 37 nM. Then `CS(=O)(=O)c1cc(C(=O)N=C(N)N)c(Cl)cc1N1CCCC(O)C1` (stereo not drawn), with 60 nM; and `Cc1cc(-n2cnc3ccccc32)c(S(C)(=O)=O)cc1C(=O)N=C(N)N`, with 100 nM; and `CC(C)c1ccc(C(=O)N=C(N)N)cc1S(C)(=O)=O` [CARIPORIDE], with 26 nM. Then `Cc1cc(-n2cccn2)c(S(C)(=O)=O)cc1C(=O)N=C(N)N`, with 25 nM; and `Cc1c(C(=O)N=C(N)N)cc(S(C)(=O)=O)c(Oc2cccnc2)c1C`, with 23 nM.

On to `CS(=O)(=O)c1cc(C(=O)N=C(N)N)c(Cl)cc1Cl`, for which the half-inhibitory concentration (IC50) is recorded as 140 nM. This IC50 is about 6.1-fold higher than that of the molecule before. In the case of `Cc1cc(C(C)C)c(S(C)(=O)=O)cc1C(=O)N=C(N)N`, the IC50 came out at 2 nM. Then `Cc1cc(Sc2ccncc2)c(S(C)(=O)=O)cc1C(=O)N=C(N)N`, with 13 nM; and `CS(=O)(=O)c1cc(C(=O)N=C(N)N)c(Cl)cc1-n1ccnc1`, with 130 nM; and `Cc1cc(SC(C)C)c(S(C)(=O)=O)cc1C(=O)N=C(N)N`, with 12 nM.

Molecule `CS(=O)(=O)c1cc(C(=O)N=C(N)N)ccc1C#N` came in with an IC50 of 140 nM. In turn, `Cc1cc(OC2CCCC2)c(S(C)(=O)=O)cc1C(=O)N=C(N)N` returned a half-inhibitory concentration (IC50) of 27 nM. This IC50 lies about 5.2-fold lower than the previous one.

In turn, `Cc1cc(-c2ccc(F)cc2)c(S(C)(=O)=O)cc1C(=O)N=C(N)N` came in with a concentration for half-maximal inhibition (IC50) of 36 nM. This IC50 and that of the molecule before are within 1.5-fold of each other.

In the case of `CS(=O)(=O)c1cc(C(=O)N=C(N)N)c(N)cc1N1CCCC(O)C1` (stereo not drawn), the half-maximal inhibitory concentration (IC50) came out at 160 nM. This IC50 lies about 4.4-fold higher than the previous one.

`CCSc1cc(C)c(C(=O)N=C(N)N)cc1S(C)(=O)=O`: the IC50 came out at 5.9 nM. In turn, `Cc1cc(-c2cc(C(F)(F)F)cc(C(F)(F)F)c2)c(S(C)(=O)=O)cc1C(=O)N=C(N)N` displayed a half-maximal inhibitory concentration (IC50) of 2800 nM. Then `Cc1cc(OCc2ccccc2)c(S(C)(=O)=O)cc1C(=O)N=C(N)N`, with 28 nM; and `CCCSc1cc(C)c(C(=O)N=C(N)N)cc1S(C)(=O)=O`, with 6.8 nM; and `CS(=O)(=O)c1cc(C(=O)N=C(N)N)ccc1N1CCCCC1`, with 130 nM.

Regarding `CS(=O)(=O)c1cc(C(=O)N=C(N)N)c(N)cc1Cl`, the IC50 was determined as 130 nM. `Cc1cc(-c2ccccc2)c(S(C)(=O)=O)cc1C(=O)N=C(N)N` displayed a concentration for half-maximal inhibition (IC50) of 19 nM. In turn, `Cc1cc(Oc2ccccc2Cl)c(S(C)(=O)=O)cc1C(=O)N=C(N)N` came in with a concentration for half-maximal inhibition (IC50) of 14 nM. This IC50 and that of the molecule before are within 1.5-fold of each other. With `Cc1cc(Nc2cccc(Cl)c2)c(S(C)(=O)=O)cc1C(=O)N=C(N)N` the figure was 33 nM. Molecule `CS(=O)(=O)c1cc(C(=O)N=C(N)N)ccc1C1CCCCC1` showed an IC50 of 340 nM. For `Cc1c(C(=O)N=C(N)N)cc(S(C)(=O)=O)c(C)c1C`, the IC50 is 55 nM. The molecule `Cc1cc(C#N)c(S(C)(=O)=O)cc1C(=O)N=C(N)N` displayed an IC50 of 70 nM. The IC50 values of the last two molecules are within 1.5-fold of each other. For `Cc1cc(Cl)c(S(C)(=O)=O)cc1C(=O)N=C(N)N`, the IC50 is 25 nM.

`Cc1cc(C(F)(F)F)c(S(C)(=O)=O)cc1C(=O)N=C(N)N` came in with an IC50 of 37 nM. This IC50 and that of the molecule before are within 1.5-fold of each other. Then `Cc1cc(Br)c(S(C)(=O)=O)cc1C(=O)N=C(N)N`, with 12 nM; and `CCc1cc(-n2ccc(=O)cc2)c(S(C)(=O)=O)cc1C(=O)N=C(N)N`, with 930 nM; and `Cc1cc(Sc2ccccc2Cl)c(S(C)(=O)=O)cc1C(=O)N=C(N)N`, with 14 nM. Then `Cc1c(C(=O)N=C(N)N)cc(S(C)(=O)=O)c(-n2ccnc2)c1C`, with 290 nM; and `COc1cc(Cl)c(C(=O)N=C(N)N)cc1S(C)(=O)=O`, with 40 nM; and `CS(=O)(=O)c1cc(C(=O)N=C(N)N)c(F)cc1F`, with 630 nM.

For `CS(=O)(=O)c1cc(C(=O)N=C(N)N)ccc1-n1ccc(=O)cc1`, the IC50 is on record as 710 nM. The IC50 values of the last two molecules are within 1.5-fold of each other. Then `CS(=O)(=O)c1cc(C(=O)N=C(N)N)c(Cl)cc1Oc1cccnc1`, with 52 nM; and `COc1cc(C)c(C(=O)N=C(N)N)cc1S(C)(=O)=O`, with 16 nM.

Regarding `Cc1cn(-c2cc(C)c(C(=O)N=C(N)N)cc2S(C)(=O)=O)cn1`, the IC50 amounted to 28 nM.

As to `CCc1cc(OC)c(S(C)(=O)=O)cc1C(=O)N=C(N)N`, the IC50 stood at 30 nM. With `Cc1cc(N2CCCC(O)C2)c(S(C)(=O)=O)cc1C(=O)N=C(N)N` (stereo not drawn) the figure was 30 nM. `CCCc1cc(C)c(C(=O)N=C(N)N)cc1S(C)(=O)=O` showed an IC50 of 5.7 nM. Compared with the last molecule, the IC50 is about 5.3-fold lower. With `Cc1cc(Br)c(C(=O)N=C(N)N)cc1S(C)(=O)=O` the figure was 70 nM. For the molecule `Cc1cc(N2CCCCC2)c(S(C)(=O)=O)cc1C(=O)N=C(N)N`, the IC50 was determined as 21 nM. With `Cc1cc(C)c(S(C)(=O)=O)cc1C(=O)N=C(N)N` the figure was 11 nM; with `Cc1ccc(S(C)(=O)=O)cc1C(=O)N=C(N)N`, 150 nM; with `CS(=O)(=O)c1cc(C(=O)N=C(N)N)c(N2CCCCC2)cc1N1CCCCC1`, 1000 nM. Consider `CCc1cc(Oc2cccnc2)c(S(C)(=O)=O)cc1C(=O)N=C(N)N`, for which the IC50 came to 27 nM.

Molecule `COc1cc(N2CCC(N)CC2)c(S(C)(=O)=O)cc1C(=O)N=C(N)N` came in with a half-maximal inhibitory concentration (IC50) of 73 nM. `CCc1cc(Br)c(S(C)(=O)=O)cc1C(=O)N=C(N)N` showed an IC50 of 41 nM.

With `CS(=O)(=O)c1cc(C(=O)N=C(N)N)ccc1Oc1cncc(Cl)c1`, the concentration for half-maximal inhibition (IC50) is 75 nM. With `Cc1cc(N2CCN(c3ncccn3)CC2)c(S(C)(=O)=O)cc1C(=O)N=C(N)N` the figure was 27 nM; with `Cc1c(C(=O)N=C(N)N)cc(S(C)(=O)=O)c(C#N)c1C`, 370 nM; with `Cc1cc(Oc2cccc(Cl)c2)c(S(C)(=O)=O)cc1C(=O)N=C(N)N`, 21 nM. `Cc1cc(Sc2ccc(Cl)cc2)c(S(C)(=O)=O)cc1C(=O)N=C(N)N` displayed a half-inhibitory concentration (IC50) of 19 nM. The IC50 values of the last two molecules are within 1.5-fold of each other. The molecule `CCOc1cc(C)c(C(=O)N=C(N)N)cc1S(C)(=O)=O` came in with a concentration for half-maximal inhibition (IC50) of 19 nM. With `Cc1cc(-n2ccnc2)c(S(C)(=O)=O)cc1C(=O)N=C(N)N` the figure was 23 nM. `Cc1cc(-c2cc(Cl)cc(Cl)c2)c(S(C)(=O)=O)cc1C(=O)N=C(N)N` came in with a half-maximal inhibitory concentration (IC50) of 130 nM. Against the preceding molecule, the IC50 is about 5.7-fold higher. On to `Cc1cc(SC(C)(C)C)c(S(C)(=O)=O)cc1C(=O)N=C(N)N`, for which the half-inhibitory concentration (IC50) stood at 22 nM. This IC50 lies about 5.9-fold lower than the previous one. In turn, `CS(=O)(=O)c1cc(C(=O)N=C(N)N)ccc1Br` came in with an IC50 of 180 nM.

In the case of `Cc1cc(OC(C)C)c(S(C)(=O)=O)cc1C(=O)N=C(N)N`, the IC50 worked out at 19 nM. Then `CS(=O)(=O)c1cc(C(=O)N=C(N)N)c(N)cc1N1CCCCC1`, with 190 nM.

For orientation: IC50 means the concentration that inhibits the measured activity by half. A lower IC50 goes with higher potency.

Values taken from ChEMBL document CHEMBL1130075, “(2-Methyl-5-(methylsulfonyl)benzoyl)guanidine Na+/H+ antiporter inhibitors” (J Med Chem, 1997).
